Assay results reported in ChEMBL document CHEMBL2146414, “Lignan derivatives from Krameria lappacea roots inhibit acute inflammation in vivo and pro-inflammatory mediators in vitro” (J Nat Prod, 2011).

How the values were obtained:
Prostaglandin E synthase = molecular target: T1, Prostaglandin E synthase (Homo sapiens, UniProt O14684); assay: Inhibition of mPGES1 in IL-1beta treated human A549 cell microsomal membrane assessed as inhibition of PGE2 formation incubated for 15 mins before addition of PGH2 by RP-HPLC method; assay type: microsomes, Microsome
T1 sequence (O14684 whole entry): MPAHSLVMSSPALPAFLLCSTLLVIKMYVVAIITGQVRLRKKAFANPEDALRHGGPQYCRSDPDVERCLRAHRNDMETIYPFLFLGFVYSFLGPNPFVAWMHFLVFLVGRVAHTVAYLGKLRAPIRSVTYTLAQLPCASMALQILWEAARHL

Mus musculus [1] = assay: Antiinflammatory activity in CD1 mouse ear dermatitis model assessed as inhibition of Croton oil-induced ear edema at 0.30 umol administered topically per cm'2 of ear measured after induction of dermatitis relative to untreated control; assay type: functional
In short: (§1)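 Male CD-1 mice (28–32 g), anesthetized with ketamine 145 mg/kg i.p.; right ear (about 1 cm2) given 80 μg croton oil in 15 μL acetone, with test substance co-applied in acetone; left ear left untreated. Controls received irritant only. 6 mm punches taken from both ears; edema = weight difference treated minus untreated; % inhibition vs controls. ID50 by graphic interpolation of log dose–effect curves; ANOVA with Dunnett's test.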

[2] = molecular target: T2, Prostaglandin G/H synthase 2 (Ovis aries, UniProt P79208); assay: Inhibition of sheep placental COX2 assessed as PGE2 production by enzyme immunoassay
T2 sequence (P79208 whole entry): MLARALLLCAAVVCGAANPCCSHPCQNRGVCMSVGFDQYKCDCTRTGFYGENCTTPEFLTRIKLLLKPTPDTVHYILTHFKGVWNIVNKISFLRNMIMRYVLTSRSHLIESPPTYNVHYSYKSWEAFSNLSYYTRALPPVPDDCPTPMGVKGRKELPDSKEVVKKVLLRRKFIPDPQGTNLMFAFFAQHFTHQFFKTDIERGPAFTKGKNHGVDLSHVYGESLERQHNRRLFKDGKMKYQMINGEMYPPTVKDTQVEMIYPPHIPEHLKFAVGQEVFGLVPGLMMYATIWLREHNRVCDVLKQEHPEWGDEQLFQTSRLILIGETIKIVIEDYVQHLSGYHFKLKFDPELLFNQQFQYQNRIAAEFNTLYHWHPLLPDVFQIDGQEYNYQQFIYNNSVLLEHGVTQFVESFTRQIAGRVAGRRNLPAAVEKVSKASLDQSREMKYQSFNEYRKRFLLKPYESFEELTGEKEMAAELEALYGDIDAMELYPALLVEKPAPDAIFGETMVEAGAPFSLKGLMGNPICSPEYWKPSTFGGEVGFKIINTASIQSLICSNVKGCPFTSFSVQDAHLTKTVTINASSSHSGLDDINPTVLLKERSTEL

[3] = molecular target: T3, Prostaglandin G/H synthase 1 (Ovis aries, UniProt P05979); assay: Inhibition of ram seminal vesicle COX1 assessed as PGE2 production by enzyme immunoassay
T3 sequence (P05979 whole entry): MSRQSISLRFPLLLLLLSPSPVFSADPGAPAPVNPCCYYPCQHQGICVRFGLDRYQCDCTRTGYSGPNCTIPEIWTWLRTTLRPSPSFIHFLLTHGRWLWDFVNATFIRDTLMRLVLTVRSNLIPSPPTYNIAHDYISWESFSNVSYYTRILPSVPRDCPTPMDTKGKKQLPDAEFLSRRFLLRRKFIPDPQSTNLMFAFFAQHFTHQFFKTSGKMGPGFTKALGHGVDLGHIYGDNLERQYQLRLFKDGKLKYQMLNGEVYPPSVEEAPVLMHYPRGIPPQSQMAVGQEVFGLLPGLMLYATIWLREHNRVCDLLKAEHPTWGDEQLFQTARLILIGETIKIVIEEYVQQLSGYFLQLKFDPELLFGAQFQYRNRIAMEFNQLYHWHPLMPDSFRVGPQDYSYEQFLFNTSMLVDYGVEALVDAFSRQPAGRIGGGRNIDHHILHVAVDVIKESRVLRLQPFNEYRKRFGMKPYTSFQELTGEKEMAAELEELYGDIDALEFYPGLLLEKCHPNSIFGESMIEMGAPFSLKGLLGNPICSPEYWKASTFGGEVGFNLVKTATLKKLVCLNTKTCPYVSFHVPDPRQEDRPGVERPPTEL
In short: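 Purified PGHS-1 from ram seminal vesicles; PGE2 product measured by competitive EIA; samples in ethanol. IC50 from at least three concentrations, duplicates, at least three independent experiments, by nonlinear regression.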

[4] = molecular target: T4, Polyunsaturated fatty acid 5-lipoxygenase (Homo sapiens, UniProt P09917); assay: Inhibition of 5-lipoxygenase in human neutrophils assessed as inhibition of LTB4 production
T4 sequence (P09917 whole entry): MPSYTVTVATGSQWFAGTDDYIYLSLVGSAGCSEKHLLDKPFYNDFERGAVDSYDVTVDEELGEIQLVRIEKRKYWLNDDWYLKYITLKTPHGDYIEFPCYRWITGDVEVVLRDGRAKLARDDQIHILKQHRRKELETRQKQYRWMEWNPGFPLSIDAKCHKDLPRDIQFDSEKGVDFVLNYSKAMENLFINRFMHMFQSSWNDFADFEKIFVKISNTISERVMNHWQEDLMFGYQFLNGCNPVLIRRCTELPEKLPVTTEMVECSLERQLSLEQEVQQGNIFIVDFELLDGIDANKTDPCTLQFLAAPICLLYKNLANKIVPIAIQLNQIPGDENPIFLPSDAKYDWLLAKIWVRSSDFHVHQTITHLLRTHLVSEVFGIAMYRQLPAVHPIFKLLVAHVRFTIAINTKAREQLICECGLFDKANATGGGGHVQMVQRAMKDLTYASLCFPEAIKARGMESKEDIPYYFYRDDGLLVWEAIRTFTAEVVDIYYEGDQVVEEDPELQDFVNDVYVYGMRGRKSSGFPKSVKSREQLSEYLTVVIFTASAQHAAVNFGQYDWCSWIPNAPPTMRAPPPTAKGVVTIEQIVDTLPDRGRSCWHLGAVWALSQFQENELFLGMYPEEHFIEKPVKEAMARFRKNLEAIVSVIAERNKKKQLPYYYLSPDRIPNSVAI
In short: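 Stimulated human neutrophilic granulocytes; 5-LO-mediated LTB4 formation measured; samples dissolved in ethanol. IC50 from at least three concentrations, duplicates, at least three independent experiments, by nonlinear regression.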

Mus musculus [5] = assay: Antiinflammatory activity in CD1 mouse ear dermatitis model assessed as inhibition of Croton oil-induced ear edema at 1 umol administered topically per cm'2 of ear measured after induction of dermatitis relative to untreated control; assay type: functional; in short: as §1
[6] = Inhibition of NFkappaB activity transfected in HEK293 cells pretreated for 1 hr before 6 hrs of LPS challenge by luciferase reporter gene assay; conditions: Homo sapiens

SMILES: COc1cc(O)ccc1-c1cc2cc(CCCO)ccc2o1
- IC50 (Prostaglandin E synthase): > 50 µM
- inhibition (INH) (Mus musculus [1]): 32%
- IC50 [2]: > 50 µM
- IC50 [3]: > 50 µM
- IC50 [4]: 41.4 µM
- inhibition (INH) (Mus musculus [5]): 75%

SMILES: C/C=C/c1ccc2oc(-c3ccc(O)cc3)c(C)c2c1 [RATANIAPHENOL II]
- IC50 (Prostaglandin E synthase): 11 µM
- inhibition (INH) (Mus musculus [1]): 41%
- IC50 [2]: 1.7 µM
- IC50 [3]: 3 µM
- IC50 [4]: > 50 µM
- inhibition (INH) (Mus musculus [5]): 75%

SMILES: C/C=C/c1ccc2oc(-c3ccc(O)cc3OC)cc2c1 [RATANIAPHENOL III]
- IC50 (Prostaglandin E synthase): 13.5 µM
- inhibition (INH) (Mus musculus [1]): 35%
- IC50 [2]: 7.6 µM
- IC50 [3]: 2.7 µM
- IC50 [6]: > 20 µM
- IC50 [4]: > 50 µM
- inhibition (INH) (Mus musculus [5]): 70%

SMILES: C/C=C/c1ccc2c(c1)[C@H](CO)[C@@H](c1ccc(O)cc1)O2
- IC50 (Prostaglandin E synthase): 39.5 µM
- inhibition (INH) (Mus musculus [1]): 36%
- IC50 [2]: > 50 µM
- IC50 [3]: > 50 µM
- IC50 [4]: > 50 µM
- inhibition (INH) (Mus musculus [5]): 75%

SMILES: COc1ccc(-c2cc3cc(CCCO)ccc3o2)c(O)c1
- IC50 (Prostaglandin E synthase): 42 µM
- inhibition (INH) (Mus musculus [1]): 50%
- IC50 [2]: > 50 µM
- IC50 [3]: > 50 µM
- IC50 [6]: 5.9 µM
- IC50 [4]: 27.2 µM
- inhibition (INH) (Mus musculus [5]): 67%

SMILES: C/C=C/c1ccc2c(c1)[C@@H](C)[C@H](c1ccc(O)cc1)O2
- IC50 (Prostaglandin E synthase): 19.5 µM
- inhibition (INH) (Mus musculus [1]): 45%
- IC50 [2]: > 50 µM
- IC50 [3]: > 50 µM
- IC50 [6]: > 20 µM
- IC50 [4]: 18.4 µM
- inhibition (INH) (Mus musculus [5]): 81%

SMILES: C/C=C/c1ccc2oc(-c3ccc(OC)cc3O)cc2c1 [RATANIAPHENOL I]
- IC50 (Prostaglandin E synthase): 13 µM
- inhibition (INH) (Mus musculus [1]): 33%
- IC50 [2]: > 50 µM
- IC50 [3]: > 50 µM
- IC50 [6]: 14.7 µM
- IC50 [4]: > 50 µM
- inhibition (INH) (Mus musculus [5]): 64%

SMILES: C[C@@H]1[C@H](C)[C@@H](c2ccc(O)cc2)O[C@H]1c1ccc(O)cc1
- IC50 (Prostaglandin E synthase): > 50 µM
- inhibition (INH) (Mus musculus [1]): 52%
- IC50 [2]: > 50 µM
- IC50 [3]: > 50 µM
- IC50 [6]: > 20 µM
- IC50 [4]: > 50 µM
- inhibition (INH) (Mus musculus [5]): 72%

SMILES: C/C=C/c1ccc2oc(-c3ccc(O)cc3O)cc2c1
- IC50 (Prostaglandin E synthase): 7.4 µM
- inhibition (INH) (Mus musculus [1]): 29%
- IC50 [2]: 7.1 µM
- IC50 [3]: 3.8 µM
- IC50 [4]: > 50 µM
- inhibition (INH) (Mus musculus [5]): 64%

SMILES: C/C=C/c1ccc2oc(-c3ccc(O)cc3)cc2c1
- IC50 (Prostaglandin E synthase): 5.3 µM
- inhibition (INH) (Mus musculus [1]): 35%
- IC50 [2]: 2 µM
- IC50 [3]: 18.3 µM
- IC50 [6]: 1.4 µM
- IC50 [4]: > 50 µM
- inhibition (INH) (Mus musculus [5]): 74%

SMILES: C[C@@H]1[C@H](C)[C@@H](c2ccc(O)cc2)O[C@@H]1c1ccc(O)cc1
- IC50 (Prostaglandin E synthase): > 50 µM
- inhibition (INH) (Mus musculus [1]): 39%
- IC50 [2]: > 50 µM
- IC50 [3]: > 50 µM
- IC50 [4]: > 50 µM
- inhibition (INH) (Mus musculus [5]): 67%
